Test results reported in ChEMBL document CHEMBL4145473, “Substituted tetrahydroisoquinolines: synthesis, characterization, antitumor activity and other biological properties” (Eur J Med Chem, 2018).
Blank lines part the entries; values can stand above or below the molecule they belong to. Calls of active or inactive are those of the source. The calls are words filed in the database; no cut-off is given here.

Key:
[1] = target: GTPase KRas (Homo sapiens) (UniProt P01116); assay: Inhibition of KRas in human RKO cells at 2 uM relative to control; assay type: cell-based
[2] = target: GTPase KRas (Homo sapiens) (UniProt P01116); assay: Inhibition of KRas in human Colon 320 cells at 2 uM relative to control; assay type: cell-based
[3] = target: GTPase KRas (Homo sapiens) (UniProt P01116); assay: Inhibition of KRas in human RKO cells at 20 uM relative to control; assay type: cell-based
[4] = target: GTPase KRas (Homo sapiens) (UniProt P01116); assay: Inhibition of KRas in human HCT cells at 2 uM relative to control; assay type: cell-based
[5] = target: GTPase KRas (Homo sapiens) (UniProt P01116); assay: Inhibition of KRas in human HCT cells at 0.2 uM relative to control; assay type: cell-based
[6] = target: GTPase KRas (Homo sapiens) (UniProt P01116); assay: Inhibition of KRas in human SNU-C1 cells at 0.2 uM relative to control; assay type: cell-based
[7] = target: GTPase KRas (Homo sapiens) (UniProt P01116); assay: Inhibition of KRas in human RKO cells at 0.2 uM relative to control; assay type: cell-based
[8] = target: GTPase KRas (Homo sapiens) (UniProt P01116); assay: Inhibition of KRas in human SNU-C1 cells at 20 uM relative to control; assay type: cell-based
[9] = target: GTPase KRas (Homo sapiens) (UniProt P01116); assay: Inhibition of KRas in human Colon 320 cells at 20 uM relative to control; assay type: cell-based
[10] = target: GTPase KRas (Homo sapiens) (UniProt P01116); assay: Inhibition of KRas in human SNU-C1 cells at 2 uM relative to control; assay type: cell-based
[11] = target: GTPase KRas (Homo sapiens) (UniProt P01116); assay: Inhibition of KRas in human Colon 320 cells at 0.2 uM relative to control; assay type: cell-based
L1210 [12] = assay: Cytotoxicity against mouse L1210 cells after 48 hrs by coulter counter method; assay type: functional, cell-based; conditions: L1210, 48 h
In short: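 L1210 cells in RPMI 1640 with 2 mM L-glutamine, penicillin, streptomycin and 20% heat-inactivated horse serum at 37 °C, 5% CO2. Drugs added in DMSO (0.5% final) to exponentially growing cells seeded at 0.8 × 10^5 cells/mL. Cells counted in triplicate after 48 h by Coulter counter. IC50 taken from probit regression of percent growth inhibition against log dose.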

L1210 [13] = assay: Cell cycle arrest in mouse L1210 cells assessed accumulation of cells at G1 phase at 100 uM after 21 hrs by propidium iodide staining-based flow cytometric analysis; assay type: functional
In short: (§1)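 L1210 leukemia cells in RPMI 1640 with 2 mM L-glutamine, penicillin, streptomycin and 20% heat-inactivated horse serum, exposed to several drug concentrations for 21 h at 37 °C, 5% CO2. Cells fixed in 70% ethanol, washed, then stained 30 min at room temperature in PBS containing RNAse and propidium iodide. Flow cytometry; result given as percentage of cells in each cell-cycle phase.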

[14] = target: GTPase KRas (Homo sapiens) (UniProt P01116); assay: Inhibition of KRas in human HCT cells at 20 uM relative to control; assay type: cell-based
L1210 [15] = assay: Cell cycle arrest in mouse L1210 cells assessed accumulation of cells at G2/M phase at 50 uM after 21 hrs by propidium iodide staining-based flow cytometric analysis; assay type: functional; in short: as §1
L1210 [16] = assay: Cell cycle arrest in mouse L1210 cells assessed accumulation of cells at G1 phase at 25 uM after 21 hrs by propidium iodide staining-based flow cytometric analysis; assay type: functional; in short: as §1
L1210 [17] = assay: Cell cycle arrest in mouse L1210 cells assessed accumulation of cells at G2/M phase at 100 uM after 21 hrs by propidium iodide staining-based flow cytometric analysis; assay type: functional; in short: as §1
L1210 [18] = assay: Cell cycle arrest in mouse L1210 cells assessed accumulation of cells at 8N phase at 5 uM after 21 hrs by propidium iodide staining-based flow cytometric analysis relative to control; assay type: functional; in short: as §1
L1210 [19] = assay: Cell cycle arrest in mouse L1210 cells assessed accumulation of cells at 8N phase at 10 uM after 21 hrs by propidium iodide staining-based flow cytometric analysis relative to control; assay type: functional; in short: as §1

GTPase KRas (Homo sapiens), sequence (P01116 whole entry, looked up): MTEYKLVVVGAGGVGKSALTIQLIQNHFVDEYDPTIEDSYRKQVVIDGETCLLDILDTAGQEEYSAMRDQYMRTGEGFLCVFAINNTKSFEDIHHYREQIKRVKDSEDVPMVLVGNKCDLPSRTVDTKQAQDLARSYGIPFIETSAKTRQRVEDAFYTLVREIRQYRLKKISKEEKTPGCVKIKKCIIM

inhibition [1]: 16.3%
inhibition [2]: 8.2%
inhibition [3]: 79.2%
inhibition [4]: 17%
inhibition [5]: 12.1%
inhibition [6]: 10%
inhibition [7]: 0%
inhibition [8]: 59.8%
inhibition [9]: 74.7%
inhibition [10]: 6%
inhibition [11]: 0%
inhibition [14]: 49.1%
Compound: COc1cc(C2c3cc4c(cc3CCN2CC#N)OCCO4)cc(OC)c1OC (stereo not drawn)
IC50 (L1210 [12]): 4.2 µM
Activity (L1210 [13]): Active

Compound: O=C(O)CCCCCN1CCc2cc3c(cc2C1c1ccncc1)OCCO3 (stereo not drawn)
IC50 (L1210 [12]): > 10 µM

Compound: COC(=O)CCCCCN1CCc2cc3c(cc2C1c1ccncc1)OCCO3 (stereo not drawn)
IC50 (L1210 [12]): > 10 µM

Compound: COc1cc2c(c3c1c(=O)c1ccccc1n3C)C=CC(C)(C)O2 [ACRONINE]
Activity (L1210 [15]): Active
IC50 (L1210 [12]): 21 µM

Compound: CCOC(=O)N1CCc2cc3c(cc2C1c1ccncc1)OCCO3 (stereo not drawn)
IC50 (L1210 [12]): > 10 µM

Compound: CCOC(=O)CCCCCN1CCc2cc3c(cc2C1c1cc(OC)c(OC)c(OC)c1)OCCO3 (stereo not drawn)
IC50 (L1210 [12]): > 10 µM

Compound: COc1cc2c(cc1OC)C(c1cc(OC)c(OC)c(OC)c1)N(CCO)CC2 (stereo not drawn)
IC50 (L1210 [12]): 23.4 µM

Compound: CCOC(CCN1CCc2cc3c(cc2C1c1cc(OC)c(OC)c(OC)c1)OCCO3)OCC (stereo not drawn)
IC50 (L1210 [12]): > 10 µM

Compound: COc1cc(C2c3cc4c(cc3CCN2CCN(C)C)OCCO4)cc(OC)c1OC (stereo not drawn)
Activity (L1210 [16]): Active
IC50 (L1210 [12]): 3.7 µM

Compound: COc1cc2c(cc1OC)C(c1cc(OC)c(OC)c(OC)c1)N(CC(O)CO)CC2 (stereo not drawn)
IC50 (L1210 [12]): 15.3 µM

inhibition [1]: 32.9%
inhibition [2]: 4%
inhibition [3]: 70.5%
inhibition [4]: 19.3%
inhibition [5]: 0%
inhibition [6]: 17.7%
inhibition [7]: 17.9%
inhibition [8]: 42.7%
inhibition [9]: 92.5%
inhibition [10]: 35%
inhibition [11]: 0%
inhibition [14]: 55.9%
Compound: COc1cc(C2c3cc4c(cc3CCN2c2ccc([N+](=O)[O-])cc2)OCCO4)cc(OC)c1OC (stereo not drawn)
Activity (L1210 [16]): Active
IC50 (L1210 [12]): 4.6 µM

Compound: COc1cc(-c2nccc3cc4c(cc23)OCCO4)cc(OC)c1OC
Activity (L1210 [17]): Active
IC50 (L1210 [12]): 25.1 µM

Compound: CCN(CC)CCN1CCc2cc3c(cc2C1c1cc(OC)c(OC)c(OC)c1)OCCO3 (stereo not drawn)
IC50 (L1210 [12]): 4.1 µM

inhibition [1]: 6.3%
inhibition [2]: 0%
inhibition [3]: 76.7%
inhibition [4]: 12.1%
inhibition [5]: 18%
inhibition [6]: 12.3%
inhibition [7]: 0%
inhibition [8]: 19.7%
inhibition [9]: 78.2%
inhibition [10]: 11.5%
inhibition [11]: 12.2%
inhibition [14]: 46.5%
Compound: COc1cc(C2c3cc4c(cc3CCN2CCO)OCCO4)cc(OC)c1OC (stereo not drawn)
Activity (L1210 [18]): 70%
IC50 (L1210 [12]): 2.6 µM

Compound: COc1cc(C2c3cc4c(cc3CCN2CCCCCC(=O)O)OCCO4)cc(OC)c1OC (stereo not drawn)
IC50 (L1210 [12]): 9.4 µM

inhibition [1]: 7.7%
inhibition [2]: 22.5%
inhibition [3]: 66.5%
inhibition [4]: 16%
inhibition [5]: 35.9%
inhibition [6]: 6.6%
inhibition [7]: 95.8%
inhibition [8]: 43.5%
inhibition [9]: 89.9%
inhibition [10]: 32.5%
inhibition [11]: 0%
inhibition [14]: 45.2%
Compound: COc1cc(C2c3cc4c(cc3CCN2c2ccc(C#N)cc2)OCCO4)cc(OC)c1OC (stereo not drawn)
Activity (L1210 [19]): 70%
IC50 (L1210 [12]): 3.6 µM

Compound: CCOC(=O)N1CCc2cc3c(cc2C1c1cc(OC)c(OC)c(OC)c1)OCCO3 (stereo not drawn)
IC50 (L1210 [12]): > 10 µM

inhibition [1]: 10.1%
inhibition [2]: 20.1%
inhibition [3]: 92.7%
inhibition [4]: 16.2%
inhibition [5]: 0%
inhibition [6]: 12.2%
inhibition [7]: 0%
inhibition [8]: 57.1%
inhibition [9]: 85.3%
inhibition [10]: 2.4%
inhibition [11]: 0%
inhibition [14]: 56.9%
Compound: COc1cc(C2c3cc4c(cc3CCN2CCN)OCCO4)cc(OC)c1OC (stereo not drawn)
Activity (L1210 [16]): Active
IC50 (L1210 [12]): 2 µM

Compound: COc1cc(C2NCCc3cc4c(cc32)OCCO4)cc(OC)c1OC (stereo not drawn)
IC50 (L1210 [12]): 21.1 µM
Activity (L1210 [13]): Active
